SMILES strings stand for the structures. The source made the active and inactive calls. The calls are words filed in the database; no cut-off is given here.

For data set [1], the target named is Vascular endothelial growth factor receptor 2 (Homo sapiens, UniProt P35968). As to the kind of experiment: Inhibition of VEGFR2 in HUVEC cells assessed as reduction in Src phosphorylation at 20 to 40 nM incubated for 48 hrs by Western blot analysis. Type of data set: cell-based. In short, it runs like this: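 HUVECs were maintained in 1640 medium with 10% FBS. They were treated with graded concentrations for 48 h, PBS-washed and lysed in RIPA buffer. Immunoblots were probed for total and phospho VEGFR2, STAT3, Akt, Erk1 and Src, each at 1:1000. β-actin served as loading control.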

The test system of the next data set is HeLa. As to the kind of experiment: Induction of cell cycle arrest in human HeLa cells assessed as accumulation in G2/M phase at 40 to 80 nM incubated for 36 hrs by propidium iodide staining based flow cytometry. The class given is functional. In a few lines:
(§1)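 Cells were treated with graded concentrations for 36 h, then fixed overnight in 70% ice-cold ethanol at 4°C and resuspended in PBS. Staining used 50 µg/ml PI plus 5 µg/ml RNase at 37°C for 30 min. DNA content was analysed by FACS to give G0/G1, S and G2/M fractions.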
(In general: Flow cytometry measures light scatter and fluorescence of single cells or particles in a stream.)

For data set [2], the system named is SiHa. The data set can be described thus: Induction of apoptosis in human SiHa cells assessed as decrease in Ki67 expression at 40 to 80 nM incubated for 48 hrs by Western blot analysis. The class given is functional, cell-based. In short, it runs like this: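 Cancer cells were exposed to graded concentrations for 48 h, washed three times in PBS and lysed in RIPA buffer. Immunoblots were probed with anti-Rb, anti-phospho-Rb, anti-Ki67 and anti-Bcl-2, each at 1:1000. β-actin served as loading control.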
On the technique in general: A western blot detects proteins with antibodies after separation by electrophoresis.

Data set [3] can be described thus: Volume of distribution in Sprague-Dawley rat at 10 mg/kg, po by HPLC-MS analysis. The class given is ADME, organism-based. Conditions: in vivo.
The nature of data set [4]: Oral bioavailability in Sprague-Dawley rat at 10 mg/kg by HPLC-MS analysis. The class given is ADME, organism-based. Conditions: in vivo.
For data set [5], the target named is Serine/threonine-protein kinase B-raf (Homo sapiens) (UniProt P15056). The data set can be described thus: Inhibition of recombinant human B-Raf (416 to end residues) at 1 uM using myelin as substrate incubated for 40 mins in presence of [gamma-33P]-ATP by scintillation counting method relative to control. In a few lines: (§2)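 Kinase panel profiling at 1 μM performed by Eurofins KinaseProfiler; percent inhibition reported as mean of two independent experiments.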

The target of data set [6] is Calcium/calmodulin-dependent protein kinase type 1D (Homo sapiens) (UniProt Q8IU85). As to the kind of experiment: Inhibition of recombinant full length human CAMKIdelta at 1 uM using calmodulin as substrate incubated for 40 mins in presence of [gamma-33P]-ATP by scintillation counting method relative to control. In a few lines: as §2
In data set [7] the target is Transient receptor potential cation channel subfamily M member 7 (Homo sapiens) (UniProt Q96QT4). As to the kind of experiment: Inhibition of recombinant human CHAK1 (1180 to end residues) at 1 uM using myelin ba as substrate incubated for 40 mins in presence of [gamma-33P]-ATP by scintillation counting method relative to control. In a few lines: (§3)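 Tested at a single 1 uM in an outsourced commercial kinase-profiling panel, read as percent inhibition. Each value is the mean of two independent experiments.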

Data set [8] concerns the target Casein kinase I isoform gamma-1 (Homo sapiens) (UniProt Q9HCP0). As to the kind of experiment: Inhibition of recombinant human CK1gamma1 (25 to 355 residues) at 1 uM using KRRRALS(p)VAS as substrate incubated for 40 mins in presence of [gamma-33P]-ATP by scintillation counting method relative to control. In short, it runs like this:
as §2

In data set [9] the target is Tyrosine-protein kinase Lck (Homo sapiens) (UniProt P06239). As to the kind of experiment: Inhibition of recombinant human full length LCK at 1 uM using KVEKIGEGTYGVVYK as substrate incubated for 40 mins in presence of [gamma-33P]-ATP by scintillation counting method relative to control.
Data set [10] has as its target MAP kinase-activated protein kinase 3 (Homo sapiens) (UniProt Q16644). The data set can be described thus: Inhibition of recombinant human MAPKAPK3 (2 to end residues) at 1 uM using KKLNRTLSVA as substrate incubated for 40 mins in presence of [gamma-33P]-ATP by scintillation counting method relative to control. In short, it runs like this: as §3
Data set [11] addresses Serine/threonine-protein kinase NLK (Homo sapiens) (UniProt Q9UBE8). The data set can be described thus: Inhibition of recombinant human NLK (121 to end residues) at 1 uM using myelin basic protein as substrate incubated for 40 mins in presence of [gamma-33P]-ATP by scintillation counting method relative to control.
In data set [12] the target is Serine/threonine-protein kinase D1 (Homo sapiens) (UniProt Q15139). As to the kind of experiment: Inhibition of recombinant human full length PKCmu at 1 uM using KKLNRTLSVA as substrate incubated for 40 mins in presence of [gamma-33P]-ATP by scintillation counting method relative to control.
In data set [13] the target is MAP kinase-activated protein kinase 5 (Homo sapiens) (UniProt Q8IW41). The data set can be described thus: Inhibition of recombinant human full length PRAK at 1 uM using KKLRRTLSVA as substrate incubated for 40 mins in presence of [gamma-33P]-ATP by scintillation counting method relative to control.
In data set [14] the target is Proto-oncogene tyrosine-protein kinase ROS (Homo sapiens) (UniProt P08922). As to the kind of experiment: Inhibition of recombinant human ROS (1883 to end residues) at 1 uM using KKKSPGEYVNIEFG as substrate incubated for 40 mins in presence of [gamma-33P]-ATP by scintillation counting method relative to control.
The target in data set [15] is STE20-like serine/threonine-protein kinase (Homo sapiens) (UniProt Q9H2G2). The data set can be described thus: Inhibition of recombinant human SLK (1 to 373 residues) at 1 uM using RLGRDKYKTLRQIRQ as substrate incubated for 40 mins in presence of [gamma-33P]-ATP by scintillation counting method relative to control.
The target in data set [16] is TGF-beta receptor type-1 (Homo sapiens) (UniProt P36897). The data set can be described thus: Inhibition of recombinant human TGFBR1 (200 to end residues) at 1 uM using casein as substrate incubated for 40 mins in presence of [gamma-33P]-ATP by scintillation counting method relative to control.
Data set [17] concerns the target Serine/threonine-protein kinase VRK1 (Homo sapiens) (UniProt Q99986). The data set can be described thus: Inhibition of recombinant human VRK1 at 1 uM incubated for 40 mins in presence of [gamma-33P]-ATP by scintillation counting method relative to control.
Data set [18] addresses Fibroblast growth factor receptor 4 (Homo sapiens) (UniProt P22455). As to the kind of experiment: Inhibition of recombinant human FGFR4 (442 to 755 residues) at 1 uM using poly(Glu, Tyr) 4:1 as substrate incubated for 40 mins in presence of [gamma-33P]-ATP by scintillation counting method relative to control. In a few lines:
as §3

Data set [19] is described as follows: Toxicity in NOD/SCID BALB/c mouse xenografted with human SiHa cells assessed as effect on blood parameter by measuring PCT at 40 mg/kg, po administered once two days for 4 times by hematology analyzer. The class given is organism-based. The conditions noted are these: in vivo. (In general: Xenograft models place foreign cells or tissue in a host animal.)
In data set [20] the test system is SiHa. The data set can be described thus: Induction of cell cycle arrest in human SiHa cells assessed as accumulation in G2/M phase at 80 nM incubated for 36 hrs by propidium iodide staining based flow cytometry. The class given is functional. In short, it runs like this: as §1
The subject of data set [21] is SiHa. As to the kind of experiment: Antitumor activity against human SiHa cells xenografted in NOD/SCID BALB/c mouse assessed as tumor growth inhibition at 40 mg/kg, po administered for 21 days. The class given is functional, organism-based.

Chain of Proto-oncogene tyrosine-protein kinase ROS (Homo sapiens) (P08922 whole entry, the tested form may be a part): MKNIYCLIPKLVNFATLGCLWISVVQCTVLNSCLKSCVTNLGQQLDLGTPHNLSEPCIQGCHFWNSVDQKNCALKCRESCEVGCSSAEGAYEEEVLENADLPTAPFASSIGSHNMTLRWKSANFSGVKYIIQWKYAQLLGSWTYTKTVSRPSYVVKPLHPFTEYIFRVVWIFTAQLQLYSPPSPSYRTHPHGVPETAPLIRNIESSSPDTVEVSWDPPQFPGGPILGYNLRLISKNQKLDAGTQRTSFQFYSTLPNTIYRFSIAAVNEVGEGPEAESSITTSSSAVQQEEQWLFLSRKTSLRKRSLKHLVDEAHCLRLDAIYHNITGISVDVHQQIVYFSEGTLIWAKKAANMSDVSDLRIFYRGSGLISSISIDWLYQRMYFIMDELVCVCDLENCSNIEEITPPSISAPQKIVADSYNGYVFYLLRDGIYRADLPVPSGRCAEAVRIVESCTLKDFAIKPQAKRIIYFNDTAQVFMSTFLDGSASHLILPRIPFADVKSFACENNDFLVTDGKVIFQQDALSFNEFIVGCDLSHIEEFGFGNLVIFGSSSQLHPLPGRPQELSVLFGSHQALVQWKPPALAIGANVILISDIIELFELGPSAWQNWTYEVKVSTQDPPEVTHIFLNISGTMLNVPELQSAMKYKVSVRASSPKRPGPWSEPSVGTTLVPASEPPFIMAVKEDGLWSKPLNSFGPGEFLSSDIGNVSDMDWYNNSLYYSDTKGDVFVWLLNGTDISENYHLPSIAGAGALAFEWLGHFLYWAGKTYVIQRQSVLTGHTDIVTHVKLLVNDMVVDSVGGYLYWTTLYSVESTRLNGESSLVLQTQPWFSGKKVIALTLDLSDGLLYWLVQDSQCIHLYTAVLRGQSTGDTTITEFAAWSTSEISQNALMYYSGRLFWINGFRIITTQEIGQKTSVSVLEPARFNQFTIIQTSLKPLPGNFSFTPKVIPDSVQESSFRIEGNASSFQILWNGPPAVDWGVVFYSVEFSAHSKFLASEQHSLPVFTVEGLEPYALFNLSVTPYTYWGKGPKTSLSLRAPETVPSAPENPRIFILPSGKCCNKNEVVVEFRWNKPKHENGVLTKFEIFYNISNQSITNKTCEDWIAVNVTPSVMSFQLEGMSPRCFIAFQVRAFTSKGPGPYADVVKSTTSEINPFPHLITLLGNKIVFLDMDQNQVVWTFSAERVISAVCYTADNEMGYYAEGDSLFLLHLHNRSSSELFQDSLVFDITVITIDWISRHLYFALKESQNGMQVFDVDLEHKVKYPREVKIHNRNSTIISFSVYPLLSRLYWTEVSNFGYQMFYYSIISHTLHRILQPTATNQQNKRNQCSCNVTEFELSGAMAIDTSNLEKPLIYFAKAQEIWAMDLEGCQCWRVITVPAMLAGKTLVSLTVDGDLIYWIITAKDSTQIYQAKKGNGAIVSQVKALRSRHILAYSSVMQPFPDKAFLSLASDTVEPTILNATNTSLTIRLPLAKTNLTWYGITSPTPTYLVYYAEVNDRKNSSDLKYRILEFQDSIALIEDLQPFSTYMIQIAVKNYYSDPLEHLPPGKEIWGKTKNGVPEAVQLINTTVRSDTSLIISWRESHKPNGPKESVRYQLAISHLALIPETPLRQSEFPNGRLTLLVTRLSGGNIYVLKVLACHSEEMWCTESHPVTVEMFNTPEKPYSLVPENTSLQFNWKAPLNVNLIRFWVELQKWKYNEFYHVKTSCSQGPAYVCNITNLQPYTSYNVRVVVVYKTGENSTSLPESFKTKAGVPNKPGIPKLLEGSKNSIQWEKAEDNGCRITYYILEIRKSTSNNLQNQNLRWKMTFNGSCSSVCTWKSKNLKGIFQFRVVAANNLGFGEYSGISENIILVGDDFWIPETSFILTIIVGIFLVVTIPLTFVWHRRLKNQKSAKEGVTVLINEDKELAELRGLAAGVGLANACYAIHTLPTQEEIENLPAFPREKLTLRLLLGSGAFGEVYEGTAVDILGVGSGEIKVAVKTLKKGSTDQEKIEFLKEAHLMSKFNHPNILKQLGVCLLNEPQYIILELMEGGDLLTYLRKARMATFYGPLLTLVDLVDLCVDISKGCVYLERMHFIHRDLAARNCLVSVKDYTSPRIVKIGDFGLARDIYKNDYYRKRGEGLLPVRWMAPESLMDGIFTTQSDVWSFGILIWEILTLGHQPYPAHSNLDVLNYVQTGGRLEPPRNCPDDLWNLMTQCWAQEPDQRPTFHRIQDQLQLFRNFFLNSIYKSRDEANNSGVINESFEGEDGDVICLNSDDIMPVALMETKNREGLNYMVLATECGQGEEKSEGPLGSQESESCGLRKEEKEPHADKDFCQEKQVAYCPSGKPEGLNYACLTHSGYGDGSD
Chain of STE20-like serine/threonine-protein kinase (Homo sapiens) (Q9H2G2 whole entry, looked up, the tested form may be a part): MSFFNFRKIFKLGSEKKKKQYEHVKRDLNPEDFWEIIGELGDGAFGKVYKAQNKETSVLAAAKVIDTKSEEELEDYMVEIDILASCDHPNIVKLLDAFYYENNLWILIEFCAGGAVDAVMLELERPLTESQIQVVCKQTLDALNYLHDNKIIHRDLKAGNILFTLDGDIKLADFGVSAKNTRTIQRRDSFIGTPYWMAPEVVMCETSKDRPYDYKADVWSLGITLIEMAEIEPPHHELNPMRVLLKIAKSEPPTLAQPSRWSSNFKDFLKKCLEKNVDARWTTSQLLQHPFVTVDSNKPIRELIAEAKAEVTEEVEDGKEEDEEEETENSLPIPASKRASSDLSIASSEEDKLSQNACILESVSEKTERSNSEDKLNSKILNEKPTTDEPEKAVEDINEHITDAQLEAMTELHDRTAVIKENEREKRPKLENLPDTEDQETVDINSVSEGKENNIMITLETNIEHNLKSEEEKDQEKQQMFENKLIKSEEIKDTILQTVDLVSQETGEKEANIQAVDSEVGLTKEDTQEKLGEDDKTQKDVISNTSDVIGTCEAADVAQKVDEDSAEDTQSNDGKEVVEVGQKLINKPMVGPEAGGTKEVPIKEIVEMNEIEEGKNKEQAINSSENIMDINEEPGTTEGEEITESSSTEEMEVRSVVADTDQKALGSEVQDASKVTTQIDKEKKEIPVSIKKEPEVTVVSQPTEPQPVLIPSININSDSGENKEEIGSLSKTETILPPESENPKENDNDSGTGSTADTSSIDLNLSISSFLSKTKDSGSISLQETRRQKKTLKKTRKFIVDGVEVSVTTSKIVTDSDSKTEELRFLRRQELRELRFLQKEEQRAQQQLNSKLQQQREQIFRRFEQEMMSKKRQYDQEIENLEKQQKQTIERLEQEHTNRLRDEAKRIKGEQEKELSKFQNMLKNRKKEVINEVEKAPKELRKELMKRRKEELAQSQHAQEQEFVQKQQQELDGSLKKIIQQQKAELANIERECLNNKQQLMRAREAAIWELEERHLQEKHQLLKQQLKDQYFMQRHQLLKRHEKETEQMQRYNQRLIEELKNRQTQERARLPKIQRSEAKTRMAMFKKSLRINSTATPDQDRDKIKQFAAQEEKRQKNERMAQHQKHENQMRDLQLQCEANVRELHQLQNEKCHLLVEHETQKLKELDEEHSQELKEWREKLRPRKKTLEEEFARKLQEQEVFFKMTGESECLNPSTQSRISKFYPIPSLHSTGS
Chain of Serine/threonine-protein kinase D1 (Homo sapiens) (Q15139 whole entry): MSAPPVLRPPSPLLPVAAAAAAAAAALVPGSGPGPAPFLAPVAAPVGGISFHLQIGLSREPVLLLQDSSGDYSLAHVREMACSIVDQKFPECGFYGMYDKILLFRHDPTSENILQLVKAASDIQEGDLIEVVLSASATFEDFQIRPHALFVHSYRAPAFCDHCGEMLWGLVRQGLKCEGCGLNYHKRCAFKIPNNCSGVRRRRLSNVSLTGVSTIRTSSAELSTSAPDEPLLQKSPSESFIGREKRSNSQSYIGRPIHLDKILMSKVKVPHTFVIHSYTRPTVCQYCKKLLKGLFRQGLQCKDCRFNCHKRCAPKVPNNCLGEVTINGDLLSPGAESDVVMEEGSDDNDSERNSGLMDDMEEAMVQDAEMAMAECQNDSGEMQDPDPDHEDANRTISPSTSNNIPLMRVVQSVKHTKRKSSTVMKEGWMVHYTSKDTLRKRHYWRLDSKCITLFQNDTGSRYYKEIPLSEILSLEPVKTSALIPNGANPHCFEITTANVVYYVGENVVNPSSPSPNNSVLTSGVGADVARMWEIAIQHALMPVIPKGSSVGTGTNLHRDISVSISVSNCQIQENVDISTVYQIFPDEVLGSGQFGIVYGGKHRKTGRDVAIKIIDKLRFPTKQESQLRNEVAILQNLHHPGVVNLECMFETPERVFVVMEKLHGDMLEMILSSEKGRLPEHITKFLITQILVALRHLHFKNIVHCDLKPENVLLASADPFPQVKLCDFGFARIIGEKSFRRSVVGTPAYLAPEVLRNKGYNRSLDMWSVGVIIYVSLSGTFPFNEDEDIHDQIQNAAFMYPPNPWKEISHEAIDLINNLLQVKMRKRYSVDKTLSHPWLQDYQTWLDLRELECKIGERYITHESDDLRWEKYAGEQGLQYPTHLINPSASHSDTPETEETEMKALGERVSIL
Chain of MAP kinase-activated protein kinase 5 (Homo sapiens) (Q8IW41 whole entry): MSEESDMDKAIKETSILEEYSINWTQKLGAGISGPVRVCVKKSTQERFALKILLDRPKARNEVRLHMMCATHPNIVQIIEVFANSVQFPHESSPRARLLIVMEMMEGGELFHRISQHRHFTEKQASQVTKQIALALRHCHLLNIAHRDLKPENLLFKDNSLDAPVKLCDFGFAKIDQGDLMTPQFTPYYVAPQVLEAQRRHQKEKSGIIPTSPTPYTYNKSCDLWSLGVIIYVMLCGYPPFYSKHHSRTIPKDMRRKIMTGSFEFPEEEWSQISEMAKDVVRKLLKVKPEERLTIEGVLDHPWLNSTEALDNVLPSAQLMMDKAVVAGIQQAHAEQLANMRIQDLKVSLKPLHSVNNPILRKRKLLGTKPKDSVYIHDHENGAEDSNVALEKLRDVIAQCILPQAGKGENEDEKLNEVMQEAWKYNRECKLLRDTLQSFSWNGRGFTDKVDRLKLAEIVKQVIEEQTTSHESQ

For the molecule `Cc1ccc(NC(=O)C2(C(=O)Nc3ccc(Nc4ncc(F)c(-c5cc(F)c6nc(C)n(C(C)C)c6c5)n4)cc3)CC2)cc1`, the inhibition (as a rule, the share of the control response that was lost under treatment) in data set [1] was “Active”. The result in the data set on HeLa and with SiHa [2] was Active. In data set [3], this molecule yielded a Vd of 6 L/kg. The bioavailability (commonly dose-corrected exposure relative to a reference, in per cent) in data set [4] amounted to 60%. Also, the inhibition turned out to be 32% in [5]; 1% in [6]; 0% in data set [7]; 23% in [8]; 49% in data set [9]; 0% in data set [10]. Moreover, the inhibition in [11] worked out at 44%; in data set [12], 14%; in data set [13], 1%; in data set [14] it was 58%; in data set [15] it was 90%; in data set [16], 6%. For the same molecule, the inhibition is 9% in data set [17] and 0% in [18]. Further, the Activity result in [19] was “Non-Toxic”.

`COc1cc2nccc(Oc3ccc(NC(=O)C4(C(=O)Nc5ccc(F)cc5)CC4)cc3)c2cc1OC` [CABOZANTINIB]: in the data set on SiHa [20], the result was Active. For the same molecule, in the data set with SiHa [21], the TGI entry was “Active”.

These data come from ChEMBL document CHEMBL4406821, “Novel dual inhibitors targeting CDK4 and VEGFR2 synergistically suppressed cancer progression and angiogenesis” (Eur J Med Chem, 2019).
